Results published in ChEMBL document CHEMBL2346509, “Novel R-roscovitine NO-donor hybrid compounds as potential pro-resolution of inflammation agents” (2013).
Calls of active or inactive are those of the source. The rule behind the calls is not given here.

Legend:
Neutrophil [1] = assay: Induction of apoptosis in human neutrophils assessed as cellular shrinkage and nuclear pyknosis at 3 uM after 6 hrs by light microscopy analysis; assay type: functional, cell-based
Summary of the method: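 Neutrophils isolated from healthy volunteers' citrated blood by dextran sedimentation and a density gradient (granulocytes at the 70:81 boundary, >96% pure). Cells at 5 × 10^6/mL in IMDM with penicillin/streptomycin and 0.1% BSA, 37 °C, 5% CO2, treated in duplicate. Final DMSO 0.04–0.12%. Cells cytocentrifuged, methanol-fixed 2 min, Diff-Quick stained, and scored for apoptotic morphology at 40× and 100×.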

Neutrophil [2] = assay: Induction of apoptosis in human neutrophils assessed as pre-necrotic cells after 6 hrs by annexin V/propidium iodide staining based flow cytometric analysis; assay type: functional, cell-based
Summary of the method: (§1)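 Neutrophils isolated from peripheral blood of healthy volunteers (>96% purity), resuspended at 5 × 10^6/mL in IMDM with penicillin, streptomycin and 0.1% w/v BSA. Compounds from 50 mM DMSO stocks (final DMSO 0.04–0.12%) were added just before cells, in duplicate, at 37 °C, 5% CO2. Cells were stained with annexin V in Ca-containing HBSS on ice for 10 min in the dark, PI was added, and cells were analysed by flow cytometry. Diff-Quick morphology confirmed results.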

Neutrophil [3] = assay: Induction of apoptosis in human neutrophils assessed as apoptotic cells at 3 uM after 6 hrs by annexin V/propidium iodide staining based flow cytometric analysis; assay type: functional; summary of the method: as §1
Neutrophil [4] = assay: Induction of apoptosis in human neutrophils assessed as pre-necrotic cells at 3 to 10 uM after 6 hrs by annexin V/propidium iodide staining based flow cytometric analysis in presence of ODQ; assay type: functional, cell-based
Summary of the method: (§2)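 Human blood neutrophils at 5 × 10^6/mL in IMDM/0.1% BSA with antibiotics were pre-incubated for 15 min with L-NAME (prepared in IMDM) or with ODQ (10 μM; from a 10 mM stock in 0.01% NaOH). Test compounds were then added from DMSO stocks and cells cultured in duplicate at 37 °C, 5% CO2. Apoptosis was read by annexin V/PI flow cytometry.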

Neutrophil [5] = assay: Induction of apoptosis in human neutrophils assessed as necrotic cells at 3 uM after 6 hrs by annexin V/propidium iodide staining based flow cytometric analysis; assay type: functional; summary of the method: as §1
Neutrophil [6] = assay: Induction of apoptosis in human neutrophils assessed as secondary necrosis at 10 uM after 8 hrs by annexin V/propidium iodide staining based flow cytometric analysis
Neutrophil [7] = assay: Induction of apoptosis in human neutrophils assessed as pre-necrotic cells at 3 uM after 6 hrs by annexin V/propidium iodide staining based flow cytometric analysis; assay type: functional; summary of the method: as §1
Neutrophil [8] = assay: Induction of apoptosis in human neutrophils assessed as pre-necrotic cells at 3 uM after 6 hrs by annexin V/propidium iodide staining based flow cytometric analysis in presence of PTIO; assay type: functional, cell-based
Summary of the method: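 Healthy-volunteer neutrophils (>96% pure) at 5 × 10^6/mL in IMDM with 0.1% BSA and penicillin/streptomycin, 37 °C, 5% CO2, in duplicate. Co-incubated with the NO scavenger PTIO, made directly in IMDM. Final DMSO 0.04–0.12%. Cells stained with annexin V (1/500 in CaCl2–HBSS binding buffer) 10 min on ice in the dark, then PI added before flow cytometry.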

Neutrophil [9] = assay: Induction of apoptosis in human neutrophils at 10 uM by annexin V/propidium iodide staining based flow cytometric analysis; assay type: functional, cell-based; settings: TDE = time-dependent effect; summary of the method: as §1
Neutrophil [10] = assay: Induction of apoptosis in human neutrophils assessed as pre-necrotic cells at 3 to 10 uM after 6 hrs by annexin V/propidium iodide staining based flow cytometric analysis in presence of L-NAME; assay type: functional, cell-based; summary of the method: as §2
Neutrophil [11] = assay: Induction of apoptosis in human neutrophils assessed as viable cells at 3 uM after 6 hrs by annexin V/propidium iodide staining based flow cytometric analysis; assay type: functional; settings: read-out: Activity; summary of the method: as §1

| Structure (SMILES) | Activity (Neutrophil [1]) | Activity (Neutrophil [2]) | Activity (Neutrophil [3]) [%] | Activity (Neutrophil [4]) | Activity (Neutrophil [5]) [%] | Activity (Neutrophil [6]) | Activity (Neutrophil [7]) [%] | Activity (Neutrophil [8]) | Activity (Neutrophil [9]) | Activity (Neutrophil [10]) | viability at 3 µM (Neutrophil [11]) [%] |
| --- | --- | --- | --- | --- | --- | --- | --- | --- | --- | --- | --- |
| CC[C@H](CO)Nc1nc(NCc2ccc(OCCCO[N+](=O)[O-])cc2)c2ncn(C(C)C)c2n1 | Active | Dose-dependent effect | 86.9 | Active | 0.63 | Active | 0.017 | inactive | tde | Active | 12.5 |
| CC[C@H](CO)Nc1nc(NCc2ccc(OCc3nonc3C(N)=O)cc2)c2ncn(C(C)C)c2n1 | – | Dose-dependent effect | – | – | – | – | – | – | – | – | – |
| CC[C@H](CO)Nc1nc(NCc2ccccc2)c2ncn(C(C)C)c2n1 [SELICICLIB] | Active | – | 6.98 | Active | 0.386 | Active | 0.033 | Active | tde | Active | 92.6 |
| CN1C(=O)[C@]23CC4=CC=C[C@H](O)[C@H]4N2C(=O)[C@@]1(CO)SS3 | – | – | – | – | – | – | – | Active | – | – | – |
| CC[C@H](CO)Nc1nc(NCc2ccc(OCc3no[n+]([O-])c3C(N)=O)cc2)c2ncn(C(C)C)c2n1 | – | Dose-dependent effect | – | Active | – | Active | – | – | tde | Active | – |
| CC[C@H](CO)Nc1nc(NCc2ccc(OCCCOC)cc2)c2ncn(C(C)C)c2n1 | – | Dose-dependent effect | – | Active | – | – | – | – | – | Active | – |
| CC[C@H](COC(=O)CCCO[N+](=O)[O-])Nc1nc(NCc2ccccc2)c2ncn(C(C)C)c2n1 | – | Dose-dependent effect | – | Active | – | Active | – | – | tde | Active | – |
